Several values for one entry are separate records, joined by “and”; a condition that tells them apart may be missing. Identical values can stand only once. Like-named read-outs stand apart in the source and are kept apart here.
Columns and labels:
[1] = human, plasma, 60 mg
[2] = dual delayed-release formulation; cited from earlier work
[3] = Safety evaluation; format: in vivo, healthy adults; settings: for Participants with any TEAEs: 60 mg
Summary of the method: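 3-period crossover; single 60 mg test compound, fasted ≥10 h pre and 4 h post, as granules in 20 mL water via 16 French NG tube or oral syringe, or intact capsule with 240 mL water; ≥5-day washout. TEAE: onset/worsening from first dose to 30 days after last; MedDRA 15.0; phone follow-up 5–10 days post final dose; all dosed subjects.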

SMILES: Cc1c(OCC(F)(F)F)ccnc1C[S@@+]([O-])c1nc2ccccc2[nH]1 [Dexlansoprazole, dexlansoprazole]
- Tmax ([1]; oral): ~5 h
- Tmax ([1]; po): ~5.5 h
- Time of first release of dexlansoprazole after dosing [2]: 1 to 2 h
- Time of second release of dexlansoprazole after dosing [2]: 4 to 5 h
- Tolerability ([3]; 60 mg capsule, single doses, all administration routes): well tolerated
- Participants with any TEAEs ([3]; oral intact capsule, N=52): 12 (23.1%) n (%) and 12 (23.1) n (%)
- Participants with any TEAEs ([3]; oral syringe administration, N=60): 10 (16.7%) n (%) and 10 (16.7) n (%)

From paper PMC6177519 (Clinical and Experimental Gastroenterology, 2018)
